Compound activity as filed in PubChem.
Shown are actives, neighbours in structure and some others; about 4% of the full set was active somewhere.
KCNK3 block: human KCNK3 channel inhibition, primary screen; AID 602410; B-score at 10 µM; 0.84% of 340,000 active; CHO-KCNK3 thallium flux, FluxOR fluorescence; active compounds read low; O14649;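 active means B-score under library mean minus 4 SD, starting fluorescence ratio at most library mean plus 5 SD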;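 further: more negative B-score means stronger inhibition of thallium flux through KCNK3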
hERG rescue: shields human hERG channel from block by proarrhythmic agents; Q12809; AID 1511; CHO-hERG, FluxOR thallium flux, dofetilide IC70 present; 0.51% of 310,000 active; activation (rescue from dofetilide block), less the hit threshold, % at 10 µM;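 active means activation above the mean of controls blocked by dofetilide plus 5 SD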;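 further: thallium influx through hERG after potassium depolarization seen as dye fluorescence rise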
KCNQ1 inh: human KCNQ1 channel inhibition; B-score at 10 µM; CHO-K1 KCNQ1, FluxOR thallium flux fluorescence; active compounds read high; 1.3% of 310,000 active; P51787;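 active means compounds whose thallium flux B-score, printed positive for inhibition, exceeds three library SD while starting fluorescence stays within three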;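 further: channel opened by potassium depolarization with thallium stimulus after 20 min compound exposure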
KCNQ1 pot: potentiates or activates the human KCNQ1 potassium channel; B-score at 10 µM; CHO-K1 KCNQ1, thallium flux FluxOR fluorescence; active compounds read high; AID 2648; P51787; 0.35% of 310,000 active;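 active means fluorescence ratio B-score, a plate-corrected score, at least three library SD, with initial intensity B-score within 5 SD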
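assay system = CHO-K1 cells stably expressing KCNQ1 | medium = assay buffer, equal DMSO in all wells | timing = 37 °C overnight plating, 90-min dark dye load, 20-min compound pretreatment | measured by = kinetic FluxOR thallium fluorescence, 10-s 1-Hz baseline, 110-s post-stimulus read | measure = fluorescence change relative to baseline, converted to B score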
PHOSPHO1 inh: blocks human PHOSPHO1 phosphatase activity; Q8TCT1; recombinant PHOSPHO1, absorbance phosphatase assay; inhibition, % at 13.3 µM; 1.1% of 290,000 active; in the data active means inhibition above about 60%
KCNK9 block: human KCNK9 channel inhibition; Q9NPC2; HEK293 KCNK9, FluxOR thallium flux fluorescence; active compounds read low; B-score at 10 µM; 1.2% of 310,000 active;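 active means ratio B-score over 3 SD below the library mean, with starting fluorescence within 5 SD of its mean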;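 further: negative B-score means less thallium flux so channel inhibition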
Active calls of the source: *.

How did CCOc1ccc(NC(=O)CSc2nc3ccccc3nc2N2CCCC2)cc1 do in these assays?
KCNK3 block: inactive; hERG rescue: -9; KCNQ1 inh: inactive; KCNQ1 pot: inactive; PHOSPHO1 inh: 5; KCNK9 block: inactive

How did CC(=O)N=c1c(C#N)cc2c(=O)n3ccccc3nc2n1CCCOC(C)C do in these assays?
KCNK3 block: inactive; hERG rescue: -7; KCNQ1 inh: inactive; KCNQ1 pot: inactive; PHOSPHO1 inh: 6; KCNK9 block: inactive

How did COc1ccccc1OCCCCN1CCN(c2ccccc2OC)CC1 do in these assays?
KCNK3 block: inactive; hERG rescue: -3; KCNQ1 inh: inactive; KCNQ1 pot: inactive; PHOSPHO1 inh: 3; KCNK9 block: inactive

Results for CCOc1ccccc1CNC(=O)C1CCN(c2nnc(C)c3c(C)n(-c4ccc(C)cc4)nc23)CC1 ?
KCNK3 block: inactive; hERG rescue: -11; KCNQ1 inh: inactive; KCNQ1 pot: inactive; PHOSPHO1 inh: 38; KCNK9 block: inactive

Results for C=C(C)C1Cc2c(C)nn(-c3nc(C)cc(C)n3)c2C1 (centres undefined) ?
KCNK3 block: inactive; hERG rescue: -7; KCNQ1 inh: inactive; KCNQ1 pot: inactive; PHOSPHO1 inh: -7; KCNK9 block: inactive

Results for O=C(O)c1ccccc1NS(=O)(=O)c1ccccc1C(F)(F)F ?
KCNK3 block: inactive; hERG rescue: -6; KCNQ1 inh: inactive; KCNQ1 pot: inactive; PHOSPHO1 inh: 0; KCNK9 block: inactive

Results for CC(C#N)On1c(SC(C)C#N)nc2ccccc2c1=O (centres undefined) ?
KCNK3 block: inactive; hERG rescue: -9; KCNQ1 inh: inactive; KCNQ1 pot: inactive; PHOSPHO1 inh: -8; KCNK9 block: inactive

Results for COc1ccccc1S(=O)(=O)Cc1ccc(C(=O)NCC(OC)OC)o1 ?
KCNK3 block: inactive; hERG rescue: -6; KCNQ1 inh: inactive; KCNQ1 pot: inactive; KCNK9 block: inactive

How did Cc1ccc(-c2nc3c(c(=O)c4ccccc4n3C)c(=O)n2-c2ccc(F)cc2)cc1 do in these assays?
KCNK3 block: inactive; hERG rescue: -8; KCNQ1 inh: inactive; KCNQ1 pot: inactive; PHOSPHO1 inh: 24; KCNK9 block: inactive

Results for COc1ccccc1OCCNC(=O)c1ccc(C(C)(C)C)cc1 ?
KCNK3 block: inactive; hERG rescue: -5; KCNQ1 inh: inactive; KCNQ1 pot: inactive; KCNK9 block: inactive

Results for O=C(NC(=S)N1CCN(C/C=C/c2ccccc2)CC1)c1ccco1 ?
KCNK3 block: inactive; hERG rescue: -10; KCNQ1 inh: inactive; KCNQ1 pot: inactive; PHOSPHO1 inh: 35; KCNK9 block: inactive

What do the screens show for `Cc1ccc(S(=O)(=O)N2CCN(C(=O)CSc3nnc(C)c(=O)[nH]3)CC2)cc1`?
KCNK3 block: inactive; hERG rescue: -4; KCNQ1 inh: inactive; KCNQ1 pot: inactive; PHOSPHO1 inh: 90*; KCNK9 block: inactive

How did CCOc1ccccc1N1CCN(C(=O)C(F)(F)F)CC1 do in these assays?
KCNK3 block: inactive; hERG rescue: -7; KCNQ1 inh: inactive; KCNQ1 pot: inactive; PHOSPHO1 inh: 9; KCNK9 block: inactive

What do the screens show for `Clc1ccc(C(c2ccccc2)N2CCN(c3ccccn3)CC2)cc1` (centres undefined)?
KCNK3 block: inactive; hERG rescue: -9; KCNQ1 inh: inactive; KCNQ1 pot: inactive; PHOSPHO1 inh: 8; KCNK9 block: -7.3*

What do the screens show for `COc1ccc(S(=O)(=O)Cc2ccc(C(=O)N3CCN(c4cc(Cl)ccc4C)CC3)o2)cc1`?
KCNK3 block: inactive; hERG rescue: -5; KCNQ1 inh: 6*; KCNQ1 pot: inactive; PHOSPHO1 inh: -12; KCNK9 block: inactive

How did CC(C)(O)C(=O)NNC(=S)Nc1cccc(C(F)(F)F)c1 do in these assays?
KCNK3 block: inactive; hERG rescue: -2; KCNQ1 inh: 7*; KCNQ1 pot: inactive; PHOSPHO1 inh: -44; KCNK9 block: inactive

Results for CCN(CC)c1ccc(/C=C/c2ccc3ccc(OC)cc3[n+]2CC)cc1 ?
KCNK3 block: -13*; hERG rescue: -41; KCNQ1 inh: inactive; KCNQ1 pot: inactive; PHOSPHO1 inh: 22; KCNK9 block: -7.1*

How did O=c1oc2cc(Cl)ccc2n1CSc1nc2ccccc2s1 do in these assays?
KCNK3 block: inactive; hERG rescue: -8; KCNQ1 inh: inactive; KCNQ1 pot: inactive; PHOSPHO1 inh: 8; KCNK9 block: -6.6*

How did Oc1c(C(c2cccs2)N2CCN(c3ccccc3)CC2)ccc2cccnc12 (centres undefined) do in these assays?
PHOSPHO1 inh: 69*

Results for Cc1ccsc1C(=O)OCC(=O)N1CCN(C(=O)c2ccco2)CC1 ?
KCNK3 block: inactive; hERG rescue: -5; KCNQ1 inh: inactive; KCNQ1 pot: inactive; PHOSPHO1 inh: 63*; KCNK9 block: inactive

What do the screens show for `O=C(CN1CCCCC1)Nc1c2c(nc3ccccc13)N(c1ccccc1)CC2`?
KCNK3 block: inactive; hERG rescue: -9; KCNQ1 inh: inactive; KCNQ1 pot: inactive; PHOSPHO1 inh: 13; KCNK9 block: inactive

Results for O=C1OCC(CO)(CO)N=C1NNc1ccccc1Cl ?
KCNK3 block: inactive; hERG rescue: -6; KCNQ1 inh: inactive; KCNQ1 pot: inactive; PHOSPHO1 inh: 82*; KCNK9 block: inactive

Results for Cc1cccc(N2CCN(Cc3nc(CC4CC4)no3)CC2)n1 ?
KCNK3 block: inactive; hERG rescue: -10; KCNQ1 inh: inactive; KCNQ1 pot: inactive; PHOSPHO1 inh: 60*; KCNK9 block: inactive

Results for CCOc1cc(/C=N/N=C(N)N)ccc1OCc1ccc(Cl)cc1 ?
KCNK3 block: inactive; hERG rescue: -28; KCNQ1 inh: 9*; KCNQ1 pot: inactive; PHOSPHO1 inh: -16; KCNK9 block: inactive

Results for COc1ccc(OCc2n[nH]c(=S)o2)cc1 ?
KCNK3 block: inactive; hERG rescue: -7; KCNQ1 inh: inactive; KCNQ1 pot: inactive; PHOSPHO1 inh: 88*; KCNK9 block: inactive

How did C=CC[n+]1c(-c2ccc(OCC)cc2)csc1NNC(=O)Nc1ccccc1 do in these assays?
KCNK3 block: inactive; hERG rescue: -4; KCNQ1 inh: inactive; KCNQ1 pot: inactive; PHOSPHO1 inh: 61*; KCNK9 block: inactive

Results for COc1ccc(C)cc1N(C(=O)c1snc(C(N)=O)c1N)C(C(=O)NC1CCCC1)c1ccc(F)cc1 (centres undefined) ?
KCNK3 block: inactive; hERG rescue: -8; KCNQ1 inh: inactive; KCNQ1 pot: inactive; PHOSPHO1 inh: 37; KCNK9 block: inactive
